These results are taken from PubChem BioAssay AID504383 (The Scripps Research Institute Molecular Screening Center, 2011).

Out of some 2,500 compounds screened, about 1,200 (48%) were called active.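 How the source made its calls: active means mean activation above the low control average plus 3 SD, as set in the primary screen (cut at about 12% in these data); inactive means the rest.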 The set was probably picked from earlier hits. Some of the results follow.

The assay concerns the target Troponin I, cardiac muscle (Homo sapiens) + Troponin T, cardiac muscle (Homo sapiens) + Troponin C, slow skeletal and cardiac muscles (Homo sapiens) (UniProt P19429+P45379+P63316). Kind of assay: cardiac RTF calcium sensitivity activators, confirmation, biochemical, IANBD-TnC fluorescence, triplicate (AID 504383).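 Further: 0% = DMSO at 0.472 mM calcium and 100% = DMSO at 2.9 mM calcium.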 The conditions noted are these: IANBD-labeled cardiac RTF, Ca2+ sensitivity fluorescence; at 7.2 µM; active compounds read high; scaled from EC20 to saturating calcium; tested at EC20 calcium, 0.472 mM. In outline: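 Assay system: labelled regulated thin filament protein complex; schedule: 15 min compound incubation with filaments at 25 °C; benchmarks: low control EC20 calcium, high control EC100 calcium; reagent: Ca2+ 0.472 mM, EC20 level; doses: one dose, 7.2 µM nominal; evaluation: fluorescence gain scaled between EC20 and EC100 calcium controls; signal: filament fluorescence intensity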
On to `CN1CCc2c(sc3c2C(=O)NC(c2ccccn2)N3)C1` (centres undefined), for which the activation is 1.45% (inactive). In the case of `COc1ccc(/C=C2\Oc3cc(OCC(=O)N4CCC[C@H]4C(=O)O)ccc3C2=O)c(OC)c1`, the activation is 17.4% (active). As for `O=C(NCCN1CCOCC1)c1ccccc1N1C(=O)[C@@H]2Cc3c([nH]c4ccccc34)C(c3ccc(F)cc3)N2C1=O` (some centres undefined), the activation was 4.51% (inactive). The result for `Cn1c(=O)c2cc(NCc3ccccc3)nnc2n(C)c1=O` reads 13.9% (active). Then `Cn1c(=O)c(NCCc2ccccc2)c2c3c(cccc31)C(=O)c1ccccc1-2`, with 2.98% (inactive). The result for `CCOc1cc(/C=C2\NC(=O)NC2=O)cc([N+](=O)[O-])c1O` reads 8.6% (inactive). On to `CSc1cccc(NC(=O)c2ccc(Cl)nc2)c1`, for which the activation is 15.5% (active).

Turning to `O=C(CCC1CCCN(C(=O)c2ccncc2)C1)NCc1ccc(F)c(F)c1` (centres undefined), the activation is 3.6% (inactive). Then `CN(C)c1ccc(/C=N/N(CCO)C2=NS(=O)(=O)c3ccccc32)cc1`, with 13.5% (active).

With `Cc1ccc(NC(=O)CO/N=C/c2ccc(N(C)C)cc2)cc1`, the activation was 6.41% (inactive). The result for `Cc1ccc(C(=O)NCC(=O)OCC(=O)N(CC(C)C)c2c(N)n(Cc3ccccc3)c(=O)[nH]c2=O)cc1` reads 8.28% (inactive).

Regarding `CCn1c(=N)n(CC(O)c2ccccc2)c2ccccc21` (centres undefined), the activation was 9.44% (inactive). The result for `COc1ccccc1C(=O)Nc1nnn(C)n1` reads 10% (inactive).

With `CCOCCCNS(=O)(=O)c1ccc(NC(=O)c2ccc(OC)c([N+](=O)[O-])c2)cc1`, the activation is 9.02% (inactive). The result for `O=[N+]([O-])c1ccc(/C=C/C2=NN(c3ccccc3)C(c3ccco3)C2)cc1` (centres undefined) reads 31.7% (active); that for `CC(=O)Nc1cccc(C(=O)/C=C/c2ccc(N(C)C)cc2)c1`, 15.4% (active). For `c1ccc(-c2cn3nc4c(nc3n2)CCCC4)cc1`, the activation was 48.2% (active). The result for `O=C(Oc1cc2oc(=O)c3c(c2cc1Cl)CCCC3)c1cccs1` reads 1.37% (inactive). Turning to `COc1ccc(C)cc1NC(=O)CC1COc2ccccc2O1` (centres undefined), the activation is 8.38% (inactive).

For `COc1cccc(C(=O)Nc2cc(C(=O)NCc3ccc(C)cc3)ccc2N2CCC3(CC2)CC(c2cccc(Br)c2)=NO3)c1`, the activation is 5.62% (inactive). Turning to `CCn1c(CSCc2ccccc2)n[nH]c1=S`, the activation was 15.7% (active).

Turning to `COc1ccc(/C=C2\SC(=S)N(CCCC(=O)Nc3ccccc3C(=O)O)C2=O)cc1OC`, the activation was 28.5% (active). As for `O=C(CNCc1cccs1)Nc1cc(S(=O)(=O)N2CCCC2)ccc1Cl`, the activation is 17.9% (active). Consider `Cc1ccc2c(CN3CCCc4ccccc43)cc(=O)oc2c1C`, for which the activation was -0.53% (inactive). With `CN(C)NC(=S)Nc1ccc(S(=O)(=O)N2CCCCC2)cc1`, the activation was 19.8% (active). `CN(C)/C=C/C(=O)c1ccc(Br)s1`: the activation is 10.5% (inactive). With `COc1cccc(F)c1C(=O)NC(=O)Nc1ccc2nc(C)oc2c1`, the activation is 252% (active). The result for `CCCCCCc1cc2cc(-c3nnc(-c4ccccc4O)o3)c(=O)oc2cc1O` reads 14.4% (active); that for `Cc1cccc(N=Nc2c(O)[nH]c3ccc(F)cc23)c1`, 7.58% (inactive).

Consider `COc1cccc(/C=C/C(=C2\C(=O)N(c3ccccc3)N=C2C)c2ccc(Br)cc2)c1OC`, for which the activation is 4.48% (inactive).

Turning to `Nc1ccc2cc3[nH]c4cc(N)ccc4c3nc2c1`, the activation was 13.7% (active). In the case of `Cc1ccc(C)c(C(=O)CCC(=O)NCc2ccc(Cl)cc2)c1`, the activation was 10.5% (inactive). Then `COc1ccc(CN2CCN(C(=O)c3ccccc3F)CC2)c(OC)c1OC`, with 44.3% (active); and `O=C(c1ccccc1)c1ccc(O)cc1O`, with 89.6% (active); and `CCOc1ccc(NC(=O)/C(C#N)=C\c2ccc(N3CCCC3)c(C)c2)cc1`, with 1.35% (inactive).

`Cc1oc(-c2ccccc2Cl)nc1CSc1nc2c(c(=O)[nH]1)CCC2`: the activation was 6.98% (inactive). With `CS(=O)(=O)N(CC(=O)N/N=C/c1ccco1)c1ccccc1Br`, the activation was 116% (active). Take `O=C(NCc1ccco1)/C(=C\c1ccco1)NC(=O)c1ccc(Br)o1`: the activation was 72.9% (active). For `Nc1nc(SCC(=O)Nc2ccc(Cl)cc2)[nH]c(=O)c1-c1ccccc1`, the activation was 5.51% (inactive).

Turning to `COc1cccc(/C=N/Nc2nnc3c(n2)[nH]c2ccccc23)c1OC`, the activation was 13.1% (active).

With `CCOC(=O)c1c(=O)n(O)c2ccc(OC)cc2[n+]1[O-]`, the activation was 8.7% (inactive). For `CN(C)c1ccc(/C=C/c2nc3ccccc3c(=O)[nH]2)cc1`, the activation was 9.5% (inactive). The result for `COc1ccc(/C=c2\s/c(=C/C(=O)c3ccc(C)cc3)[nH]c2=O)c(OC)c1` reads 10.7% (inactive). On to `CC1=N/C(=C/c2ccc([N+](=O)[O-])cc2)C(=O)N1c1ccc(Cl)cc1Cl`, for which the activation is 6.42% (inactive). The result for `CC1CCN(S(=O)(=O)c2ccc(N=NC3=C(O)CC(C)(C)CC3=O)cc2)CC1` reads 11.9% (active); that for `COc1ccc(C(=O)c2sc3nc(C)cc(-c4cccs4)c3c2N)cc1OC`, 4.99% (inactive). With `CCOC(=O)C1=C(C)N=c2s/c(=C\c3ccc(OCC(=O)O)cc3)c(=O)n2C1c1ccc(Cl)cc1` (centres undefined), the activation is 14.5% (active).

Turning to `COc1ccc(O)c(/C=C2/SC(=S)N(Cc3ccccc3)C2=O)c1`, the activation was 0.43% (inactive). As to `O=C(NC1CCCCC1)c1cccc2c1C(=O)c1ccc(N3CCCC3)cc1S2(=O)=O`, the activation was 87.8% (active). Then `CCOC(=O)c1c(C(C)(C)C)oc2ccc(OCC#N)cc12`, with 8.86% (inactive). As for `CSc1nc2ccccc2n1CC(=O)Nc1c(C)cccc1C`, the activation was 12.7% (active). Then `Cc1cccc(N2C(=O)c3cccc4c(N)ccc(c34)C2=O)c1`, with 0.54% (inactive); and `COc1ccccc1/C=C/C=C1\Oc2c(ccc(O)c2CN(C)C)C1=O`, with 24.3% (active); and `COc1ccc(S(=O)(=O)N2CCC(C(=O)NC(C)CCc3ccccc3)CC2)cc1` (centres undefined), with 11.2% (inactive). Consider `CCOC(=O)C1(Cc2cccc(OC)c2)CCCN(Cc2nccn2CC)C1` (centres undefined), for which the activation is 6.61% (inactive). `O=C(CCc1ccc(S(=O)(=O)NCCc2ccccc2)cc1)N1CCN(Cc2ccc3c(c2)OCO3)CC1`: the activation was 1.31% (inactive).

`CCOC(=O)c1c(NC(=O)COC(=O)Cc2ccccc2[N+](=O)[O-])sc(C(=O)N(C)C)c1C`: the activation is 6.12% (inactive).

For the compound `COc1ccc(NC(=O)CS(=O)(=O)c2cccc(Cl)c2)cc1`, the activation is 6.14% (inactive). The result for `CN1CCN(CCOc2ccc(Cc3ccccc3)cc2)CC1` reads 9.76% (inactive); that for `COc1ccc(-c2onc3ccc(C(C)=O)cc23)cc1`, 18% (active).

With `Cc1cc(C=C2C(=O)CCCC2=O)c(C)n1-c1ccccc1`, the activation was 3.1% (inactive). The result for `CCCN1C(=O)/C(=C/C=C2\N(CC)c3ccccc3C2(C)C)SC1=S` reads 3.85% (inactive). Then `O=C1CCN2C=Nc3cccc4ccc1c2c34`, with 13.7% (active); and `COc1ccc(Nc2nc3ccc(C)cc3cc2C#N)c(OC)c1`, with 3.9% (inactive); and `CN1CCc2c(sc3c2C(=O)NC(c2cccs2)N3)C1` (centres undefined), with 9.65% (inactive). Turning to `CCN1C(=O)/C(=C/C=C2\N(CC)c3cc(S(=O)(=O)N(C)C)ccc3N2c2ccccc2)SC1=S`, the activation is 10.6% (inactive). For `CN(C)C(CNC(=O)c1cccc(S(=O)(=O)N(C)C)c1)c1ccccc1` (centres undefined), the activation is 14.9% (active). The result for `CN(N=Nc1nc[nH]c1C(=O)NN)C1CCCCC1` reads 12.9% (active). In the case of `Cc1cc(NC(=O)/C(C#N)=C/c2ccc(-c3ccc(SC(F)F)cc3)o2)n(-c2ccccc2)n1`, the activation is 659% (active). Then `O=C1NC(=S)/C(=C\c2ccc(-c3ccccc3Cl)o2)S1`, with 14.2% (active); and `CC(C(=O)N1CCc2ccccc2C1)N1C(=O)c2ccccc2C1=O` (centres undefined), with 2.65% (inactive). The result for `C[n+]1cc(C(=O)N2CCCCC2)ccc1/C=C/c1c[nH]c2ccccc12` reads 8.02% (inactive). On to `N#Cc1cccc(NC(=S)Nc2ccccc2)c1`, for which the activation was 6.24% (inactive). Regarding `CCN1C(=O)c2cccc3c(N)ccc(c23)C1=O`, the activation was 5.33% (inactive).

Consider `O=C(COC(=O)c1ccc(S(=O)(=O)N2CCCC2)cc1)NCc1ccco1`, for which the activation is 11.6% (active). The result for `COC1C(CO)OC(n2c3c(Cl)cccc3c3c4c(c5c6cccc(Cl)c6[nH]c5c32)C(=O)NC4=O)C(O)C1O` (centres undefined) reads 2.74% (inactive); that for `C=CCn1c(C)c(/C=C/c2cc[n+](C)cc2)c2ccccc21`, 38.7% (active).

With `CCOC(=O)C1=C(C)NC(=O)/C1=C\N(C)C`, the activation is 3.21% (inactive). Then `CCCN(CCC)CC(O)Cn1cc(/C=C/C(=O)c2cccs2)c2ccccc21` (centres undefined), with 11.6% (inactive); and `O=C(Cn1cnc2ccccc2c1=O)c1ccc(Br)cc1`, with 424% (active); and `Cc1cccc(-n2c(C)cc(C=C3C(=O)c4ccccc4C3=O)c2C)c1`, with 1.06% (inactive). Then `CCN(CC)c1ccc2cc(S(=O)(=O)c3ccc(Cl)cc3)c(=O)oc2c1`, with 372% (active); and `CN1C=CC2=C(C#N)C(N)C(C#N)(C#N)C(c3ccccc3)C2C1` (centres undefined), with 4.16% (inactive); and `COc1ccc(C(=O)OC/C(O)=C(\C#N)c2nc3ccccc3[nH]2)cc1S(=O)(=O)N1CCOCC1`, with -0.63% (inactive).

`Cc1cccc(N=Cc2[nH]c3ccc(Br)c(Cl)c3c2O)c1`: the activation is 4.45% (inactive).

As for `CCOC(=O)C1C(=O)C=C(/C=C/c2ccc(N(C)C)cc2)CC1c1ccccc1` (centres undefined), the activation was 5.48% (inactive). Then `Cc1ccccc1-n1nnnc1SCC(C)C`, with 103% (active). On to `O=C(CSc1ccc(Cl)cc1)Nc1nnc(-c2cccc([N+](=O)[O-])c2)s1`, for which the activation was -1.31% (inactive). The result for `Cc1cc(-c2ccccc2C(=O)NC2CCCCC2)on1` reads 6.39% (inactive); that for `CCOC(=O)c1c(NCC(C)C)c2ccccc2[nH]c1=O`, 183% (active). Then `C=C(C)c1sc(-c2ccc(Cl)cc2)nc1C`, with 1.76% (inactive); and `CCOC(=O)C(CCCCCCC(NC(C)=O)(C(=O)OCC)C(=O)OCC)(NC(C)=O)C(=O)OCC`, with 9.57% (inactive); and `CC[N+](C)(C)c1cccc(O)c1`, with 3.39% (inactive). In the case of `COc1cccc2c1C(=O)c1c(O)c3c(c(O)c1C2=O)CC(O)(C(C)=O)CC3OC1CC(O)C(O)C(C)O1` (centres undefined), the activation is 75.5% (active).
